Data from ChEMBL document CHEMBL3414501, “New platelet aggregation inhibitors based on pyridazinone moiety” (Eur J Med Chem, 2015).
pIC50: −log10 of the molar value. The source made the active and inactive calls. The rule behind the calls is not given here.

Assays:
Assay type in all cases: functional, cell-based
[1] = Antiplatelet activity in human platelet assessed as inhibition of collagen-induced platelet aggregation incubated for 5 mins prior to collagen challenge measured over 5 mins by turbidimetric method
In short: (§1)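 Washed human platelets from buffy coat, resuspended in Tyrode-HEPES pH 7.4 with 2 mM CaCl2. Compound in DMSO preincubated with platelets, then collagen (2-4 μg/mL), CRP, thrombin, U-46619 or ionomycin added. Light transmission followed over 5 min in a dual-channel aggregometer (Born turbidimetry); aggregation taken as maximal transmission change. Non-collagen agonists tested at 20 μM compound; at least four experiments in duplicate.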

Platelet [2] = assay: Antiplatelet activity in human platelet assessed as inhibition of CRP-XL-induced activated Gp2b/3a expression incubated for 5 mins prior to CRP-XL challenge measured after 15 mins by flow cytometry
In short: (§2)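 Washed platelets from donor buffy coat in modified Tyrode-HEPES (pH 7.4, 2 mM Ca2+), pre-incubated 5 min with DMSO or compound. Flow cytometry: CRP-XL stimulation with FITC-PAC-1 for 15 min at room temperature, 10,000 events, PAC-1 mean fluorescence and % positive platelets. Phosphotyrosine: CRP-XL 5 μg/mL, SDS/EDTA (2%/1 mM final) lysates, immunodot blot with 4G10, HRP secondary, chemiluminescence.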

Platelet [3] = assay: Antiplatelet activity in human platelet assessed as inhibition of CRP-XL-induced platelet aggregation at 20 uM incubated for 5 mins prior to CRP-XL challenge measured over 5 mins by […]; in short: as §1
Platelet [4] = assay: Antiplatelet activity in human platelet assessed as inhibition of ionomycin-induced platelet aggregation at 20 uM incubated for 5 mins prior to U-46619 challenge measured over 5 mins by […]; settings: in the assay text read “ionomycin challenge” for “U-46619 challenge”; in short: as §1
Platelet [5] = assay: Antiplatelet activity in human platelet assessed as inhibition of thrombin-induced platelet aggregation at 20 uM incubated for 5 mins prior to thrombin challenge measured over 5 mins by […]; in short: as §1
Platelet [6] = assay: Antiplatelet activity in human platelet assessed as inhibition of U-46619-induced platelet aggregation at 20 uM incubated for 5 mins prior to U-46619 challenge measured over 5 mins by […]; in short: as §1
Platelet [7] = assay: Antiplatelet activity in human platelet assessed as inhibition of CRP-XL-induced phosphotyrosine level incubated for 5 mins prior to CRP-XL challenge measured after 5 mins by immunodot blot analysis; in short: as §2

With `O=c1c(CBr)ccnn1Cc1ccccc1` as the compound, how does the pIC50 [1] read?
Its pIC50 is < 4.00.

With `O=c1cc(CBr)cnn1Cc1ccccc1` as the compound, how does the pIC50 [1] read?
Its pIC50 is < 4.00.

With `O=c1cc2c(n[nH]1)CCCO2` as the compound, how does the pIC50 [1] read?
The pIC50 was < 4.00.

With `O=c1c(COCc2ccccc2)ccnn1Cc1ccccc1` as the compound, how does the pIC50 [1] read?
Its pIC50 is 4.76.

With `O=c1cc(CO)cnn1Cc1ccccc1` as the compound, how does the pIC50 [1] read?
Its pIC50 is < 4.00.

With `O=c1cc(COCc2ccccc2)cnn1Cc1ccccc1` as the compound, how does the pIC50 [1] read?
The pIC50 was 5.43.

With `O=C1CC2OCCC2=NN1` (configuration not stated) as the compound, how does the pIC50 [1] read?
Its pIC50 is 4.15.

With `CC(C)(C)[Si](OCc1ccnn(Cc2ccccc2)c1=O)(c1ccccc1)c1ccccc1` as the compound, how does the pIC50 [1] read?
Its pIC50 is 5.88.

For `CC(C)(C)[Si](OCc1cnn(Cc2ccccc2)c(=O)c1)(c1ccccc1)c1ccccc1`, which inhibition (Platelet [2]) is on record?
Its inhibition is “Active”.

And the inhibition (Platelet [3])?
Its inhibition is “Active”.

What about the inhibition (Platelet [4]) of the same compound?
Its inhibition is “inactive”.

What about the inhibition (Platelet [5]) of the same compound?
Its inhibition is “inactive”.

What about the pIC50 [1] of the same compound?
The pIC50 was 6.26.

What about the inhibition (Platelet [6]) of the same compound?
The inhibition was “inactive”.

What about the inhibition (Platelet [7]) of the same compound?
Its inhibition is “Dose-dependent effect”.

With `O=C1CC2OCCCC2=NN1` (configuration not stated) as the compound, how does the pIC50 [1] read?
Its pIC50 is < 4.00.

With `O=c1c(CO)ccnn1Cc1ccccc1` as the compound, how does the pIC50 [1] read?
Its pIC50 is < 4.00.
